Bioassay records from PubChem.
KCNK3 inh: human KCNK3 channel inhibitors, primary screen, CHO cells, FluxOR thallium flux, B-score; Potassium channel subfamily K member 3 (Homo sapiens), O14649; B-score at 10 µM; FluxOR fluorescence; hits give low values; 0.84% of 340,000 active; AID 602410, 2012;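 active = B-score under library mean minus 4 SD, starting fluorescence ratio at most library mean plus 5 SD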;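 also: more negative B-score means stronger inhibition of thallium flux through KCNK3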
Kir21 block: inhibitors of mouse Kir2.1 inward-rectifier potassium channel; 0.85% of 310,000 active; AID 1672, 2009; B-score at 10 µM; HEK293-Kir2.1, FluxOR thallium flux fluorescence; hits give low values;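 active = fluorescence ratio B-score at or below minus 3 SD of library scores, with starting-brightness B-score within 2 SD, cut at about -4.2 in these data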;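 also: channel flux triggered by added potassium and thallium sulfate stimulus; B-score of peak minus minimum fluorescence over baseline after thallium stimulus; more negative B-score means stronger Kir2.1 block with less thallium influx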
hERG protect: hERG rescue from dofetilide block, primary screen, cell-based, CHO-hERG, FluxOR thallium flux, dofetilide IC70; activation (rescue from dofetilide block), less the hit threshold, % at 10 µM; dofetilide IC70 present; 0.51% of 310,000 active; Voltage-gated inwardly rectifying potassium channel KCNH2 (Homo sapiens), Q12809; AID 1511, 2009;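 active = activation above the mean of controls blocked by dofetilide plus 5 SD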;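 also: thallium influx through hERG after potassium depolarization seen as dye fluorescence rise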
KCNQ1 pot: potentiators or activators of KCNQ1 channel, primary screen, cell-based, thallium flux, high-throughput | AID 2648, 2010 | CHO-K1 KCNQ1, thallium flux FluxOR fluorescence; hits give high values | Potassium voltage-gated channel subfamily KQT member 1 (Homo sapiens), P51787 | B-score at 10 µM | 0.35% of 310,000 active;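 active = fluorescence ratio B-score, a plate-corrected score, at least three library SD, with initial intensity B-score within 5 SD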
Target sequence (P51787 whole entry, looked up): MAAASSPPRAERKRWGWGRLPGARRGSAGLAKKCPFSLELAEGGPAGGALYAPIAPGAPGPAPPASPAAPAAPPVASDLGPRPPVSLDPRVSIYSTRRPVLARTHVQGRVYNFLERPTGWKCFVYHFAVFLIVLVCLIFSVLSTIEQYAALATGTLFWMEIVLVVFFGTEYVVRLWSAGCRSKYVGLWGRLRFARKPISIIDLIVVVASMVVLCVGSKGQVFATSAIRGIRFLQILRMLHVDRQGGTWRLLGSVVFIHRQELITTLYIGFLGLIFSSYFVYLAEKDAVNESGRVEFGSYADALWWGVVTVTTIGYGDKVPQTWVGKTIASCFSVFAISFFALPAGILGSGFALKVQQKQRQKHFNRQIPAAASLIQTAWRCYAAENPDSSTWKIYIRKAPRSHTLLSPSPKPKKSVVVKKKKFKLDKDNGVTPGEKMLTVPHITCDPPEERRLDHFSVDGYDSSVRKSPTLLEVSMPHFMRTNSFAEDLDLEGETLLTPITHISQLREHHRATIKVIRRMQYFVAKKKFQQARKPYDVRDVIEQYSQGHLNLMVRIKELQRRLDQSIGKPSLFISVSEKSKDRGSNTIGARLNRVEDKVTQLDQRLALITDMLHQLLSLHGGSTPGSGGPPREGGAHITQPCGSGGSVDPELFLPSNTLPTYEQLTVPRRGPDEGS
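Schedule – 37 °C overnight plating, 90-min dark dye load, 20-min compound pretreatment · System – stable KCNQ1 CHO-K1 line · Probe or stimulus – thallium- and potassium-containing depolarizing buffer · Measured by – kinetic FluxOR fluorescence, 10 s baseline plus 110 s post-stimulus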
KCNK9 block: KCNK9 potassium channel inhibitors, primary screen, HEK293 cells, thallium flux; B-score at 10 µM; Potassium channel subfamily K member 9 (Homo sapiens), Q9NPC2; 1.2% of 310,000 active; AID 488922, 2010; FluxOR thallium flux fluorescence; hits give low values;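 active = ratio B-score over 3 SD below the library mean, with starting fluorescence within 5 SD of its mean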;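 also: negative B-score means less thallium flux so channel inhibition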
KCNQ1 inh: inhibitors of human KCNQ1 channel, primary screen, cell-based, thallium flux, high-throughput | Potassium voltage-gated channel subfamily KQT member 1 (Homo sapiens), P51787 | CHO-K1 KCNQ1, FluxOR thallium flux fluorescence; hits give high values | B-score at 10 µM | 1.3% of 310,000 active;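 active = compounds whose thallium flux B-score, printed positive for inhibition, exceeds three library SD while starting fluorescence stays within three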;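 also: channel opened by potassium depolarization with thallium stimulus after 20 min compound exposure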
KCNK9 block conf: KCNK9 potassium channel inhibitors, confirmation, HEK293 cells, thallium flux, duplicate; shares compounds with KCNK9 block; FluxOR thallium flux fluorescence; inhibition, % at 10 µM; 43% of 4,900 active;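 active = thallium signal inhibited by more than 5 SD of the compound-free buffer control wells, on both duplicate plates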
Kir2-1 spec: mouse Kir2.1 channel inhibition, confirmation, selectivity assay for KCNK9 modulator project, cell-based, HEK293, thallium flux. inhibition, % at 10 µM. Kir2.1 cells, FluxOR thallium flux fluorescence. shares compounds with KCNK9 block. 4% of 4,900 active;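 active = thallium signal drop more than 5 SD beyond the mean of the no-compound control wells, seen in both duplicate plates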;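 also: signal is fluorescence rise after thallium addition divided by baseline fluorescence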
HEK293 Tl ctr: thallium flux in non-induced HEK293 cells, confirmation, counter-screen for KCNK9 inhibitor project, cell-based, second counter screen, non-induced KCNK9-HEK293 | shares compounds with KCNK9 block | FluxOR thallium flux | 40% of 4,900 active | inhibition, % at 10 µM;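 active = thallium signal drop beyond 5 SD of the untreated control mean, on both duplicate plates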
A number is an active result; - = inactive; . = no result given. Most compounds without a hit are left out; they make up all but 3.7% or so of the library.

SMILES	KCNK3 inh	Kir21 block	hERG protect	KCNQ1 pot	KCNK9 block	KCNQ1 inh	KCNK9 block conf	Kir2-1 spec	HEK293 Tl ctr
COc1cccc(C2C3=C(N=c4s/c(=C\c5ccc(OCC(=O)O)cc5)c(=O)n42)c2ccccc2CC3)c1 (configuration not stated)	.	-	-	-	-	-	-	-	-
O=C1CCCc2nc(N3CCN(C(=O)c4ccco4)CC3)ncc21	-	-	-	-	-	-	.	.	.
Cc1occc1C(=O)N1CCN(S(=O)(=O)c2ccc(F)cc2)CC1	-	.	.	.	.	.	.	.	.
CC(C)Cn1c(N)c(C(=O)COC(=O)c2ccc(Cl)cc2)c(=O)n(C)c1=O	-	-	-	-	-	-	.	.	.
COc1ccc(-n2c(SCCC#N)nnc2-c2cc(Cl)ccc2OC)cc1Cl	-	-	-	-	-11.3	-	29.0%	-	41.0%
COc1ccccc1C(CC(=O)Nc1ccc(Cl)cc1)c1ccc(OC(C)C)cc1 (configuration not stated)	-	-	-	-	-	-	.	.	.
COC(=O)NCc1ccc2c(c1)OCO2	-	-	-	-	-	-	.	.	.
COC(=O)C1CCN(c2nc3ccccc3nc2C(C#N)C(=O)NCCc2ccccc2)CC1 (configuration not stated)	-	-	-	-	-	-	.	.	.
COC(=O)C(Cc1ccc(O)cc1)NC(=O)C(CC(=O)OC(C)(C)C)NC(=O)OC(C)(C)C (configuration not stated)	-	-	-	-	-	-	.	.	.
COc1ccc(C(=O)C2CCCN(C(=O)c3cccnc3OC)C2)c(C)c1 (configuration not stated)	-	-	-	-	-	-	-	-	-
CCc1nc2ccccc2n1CCc1ccccc1	-	-	-	-	-	-	.	.	.
COCCNC(=O)CN(C(=O)Cn1nnc2ccccc21)c1ccc(C)c(F)c1	-	-	-	-	-	-	-	-	-
CCNc1nnc(SCC(=O)NC2CCCCCC2)s1	-	.	.	.	.	.	.	.	.
CCCn1c2c(c(O)c(C(=O)Nc3nc(C)cs3)c1=O)CCCC2	.	-	-	-	-	-	.	.	.
O=C(Nc1sc2c(c1C(=O)O)CCC2)C(=O)N1CCOCC1	-	-	-	-	-	-	.	.	.
CCOc1cccc(C(=O)NC(=S)Nc2ccc3c(c2)OCCO3)c1	-	-	-	-	-	-	-	-	-
CCCNC(=O)C12CCC(C)(c3nc4cc(C)c(C)cc4nc31)C2(C)C (configuration not stated)	-	-	-	-	-	-	-	-	-
COC(=O)CSc1nc(-c2ccccc2)cc(-c2ccco2)c1C#N	-	-	-	-	-8.94	-	31.0%	-	27.5%
CNS(=O)(=O)c1cccc(C(=O)OCc2cc(Cl)cc3c2OCOC3)c1	-	-	-	-	-13	-	48%	-	-
CCN(CC)C(=O)CSc1nc(N)c(C#N)c(-c2cccs2)c1C#N	-	-	-	-	-	-	.	.	.
CCc1ccccc1NC(=O)CN1CCN(C(=O)c2cccc(-n3cnnn3)c2)CC1	-	.	.	.	.	.	.	.	.
Cc1ccc(Cl)cc1NS(=O)(=O)Cc1ccccc1	-	-	-	-	-	-	-	-	-
COc1c(C)cc(C(=O)C2CCCN(C(=O)/C=C/c3ccccn3)C2)cc1C (configuration not stated)	-	-	-	-	-	-	-	-	-
O=C(NC1CC1)c1cc(=S)[nH]c2ccccc12	-	.	.	.	.	.	.	.	.
Fc1cccc(Cl)c1Cc1noc(/C=C/c2ccccc2)n1	-	-	-	-	-	-	-	-	-
SMILES	KCNK3 inh	Kir21 block	hERG protect	KCNQ1 pot	KCNK9 block	KCNQ1 inh	KCNK9 block conf	Kir2-1 spec	HEK293 Tl ctr
ClC1(CNc2ccccc2)CCN(Cc2ccccc2)CC1	-	-	-	-	-	-	.	.	.
CCCCCCNc1nc(-c2ccc(OC)cc2)c(CCC(=O)O)s1	-	-	-	-	-	-	.	.	.
COc1cccc(-c2ccc3nnc(SCC(=O)Nc4ccc(NC(C)=O)cc4)n3n2)c1	-	-	-	-	-	-	.	.	.
O=C(Nc1ccc(OCc2ccccc2Cl)cc1)c1cccnc1	-	-	-	-	-	-	.	.	.
CCOC(=O)c1ccc(N2C(=O)c3n[nH]c(-c4ccco4)c3C2c2cccc([N+](=O)[O-])c2)cc1 (configuration not stated)	-	-	-	-	-9.4	-	64%	-	30%
O=[N+]([O-])c1ccc(/C=C/c2ccc3cccc([N+](=O)[O-])c3n2)cc1	-	-	-	-	-	-	.	.	.
N#CCSc1nc2c(c(=O)n1Cc1ccco1)C1(CCCC1)Cc1ccccc1-2	-	-	-	-	-14	6	54%	-	33%
CC1CCN(C(=O)c2ccc3c(Cl)c4c(nc3c2)CCCC4)CC1	-	-	-	-	-	-	-	-	-
O=C(c1cccc(S(=O)(=O)N2CCc3ccccc32)c1)N1CCN(c2ccccn2)CC1	-	-	-	-	-10	-	36%	-	-
N#CC1=C(N)OC2=C(CCc3ccccc32)C1c1ccccc1 (configuration not stated)	-	-	-	-	-8.65	-	36.5%	-	39.5%
COc1ccc(S(=O)(=O)N2CCOC23CCN(S(=O)(=O)c2cccs2)CC3)cc1	-	-	-	-	-	-	.	.	.
COc1ccc(CCNCC(O)COc2cccc(Br)c2)cc1OC (configuration not stated)	-	-	-	-	-	-	.	.	.
O=C(NCCc1cccc(Cl)c1)c1ccc(Cl)c([N+](=O)[O-])c1	-	-	-	-	-	-	-	-	-
CCn1cc(-c2ccccc2)c(C(=O)O)c1-c1ccc(OC)cc1	-	-	-	-	-	-	.	.	.
CCOC(=O)CNC(=S)N(Cc1cccs1)C1CCCC1	-	-	-	-	-	-	.	.	.
